Data: ChEMBL document CHEMBL1147981, “Small molecule activators of SIRT1 as therapeutics for the treatment of type 2 diabetes” (Nature, 2007)
Calls of active or inactive are those of the source. No cut-off for these calls is given here.

Assays:
Rattus norvegicus [1] = assay: Reduction of blood glucose level in po dosed Zucker fa/fa rat assessed as glucose level after 3 weeks by glucose tolerance test; assay type: functional
In short: (§1)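 On day 26 of daily oral dosing, fa/fa Zucker rats fasted 5 h, then gavaged with 1 g/kg dextrose; tail-vein glucose at 0, 15, 30, 60, 90 min; plasma for insulin at 0, 15, 30, 60 min.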

Rattus norvegicus [2] = assay: Increase in glucose infusion rate required to maintain euglycaemia in po dosed Zucker fa/fa rat relative to control; assay type: functional
In short: (§2)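 Cannulated 10-week-old fa/fa Zucker rats, unrestrained. D-[3-3H]glucose prime 7.5 μCi, then infused at 0.167 μCi/min; basal samples at -10 and 0 min for hepatic glucose production. From 0 min, insulin at 25 mU/kg/min plus variable 50% dextrose infusion; plasma insulin and FFA at 0 and 120 min.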

[3] = AUC in Sprague-Dawley rat at 100 mg/kg/day, po; assay type: ADME, organism-based; parameters: route oral; conditions: plasma
Rattus norvegicus [4] = assay: Increase in glucose disposal rate in po dosed Zucker fa/fa rat relative to control; assay type: functional; in short: as §2
[5] = AUC in C57BL/6 mouse at 100 mg/kg/day, po; assay type: ADME, organism-based; parameters: route oral; conditions: plasma
In short: (§3)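 Oral gavage in 2% HPMC + 0.2% DOSS (hydrochloride salt) to male C57BL/6 mice, 18-22 g, 3 per dose group per time point; blood taken at 5, 30, 120 and 360 min after dosing after CO2 sacrifice; plasma drug levels measured.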

Rattus norvegicus [6] = assay: Increase in adipose insulin sensitivity in po dosed Zucker fa/fa rat assessed as plasma free fatty acid level relative to control; assay type: functional; in short: as §2
[7] = biological target: T1, NAD-dependent protein deacetylase sirtuin-1 (Homo sapiens) (UniProt Q96EB6); assay: Activation of human SIRT1-B (172-664) construct by mass spectrometry assay relative to control
T1 sequence (whole entry): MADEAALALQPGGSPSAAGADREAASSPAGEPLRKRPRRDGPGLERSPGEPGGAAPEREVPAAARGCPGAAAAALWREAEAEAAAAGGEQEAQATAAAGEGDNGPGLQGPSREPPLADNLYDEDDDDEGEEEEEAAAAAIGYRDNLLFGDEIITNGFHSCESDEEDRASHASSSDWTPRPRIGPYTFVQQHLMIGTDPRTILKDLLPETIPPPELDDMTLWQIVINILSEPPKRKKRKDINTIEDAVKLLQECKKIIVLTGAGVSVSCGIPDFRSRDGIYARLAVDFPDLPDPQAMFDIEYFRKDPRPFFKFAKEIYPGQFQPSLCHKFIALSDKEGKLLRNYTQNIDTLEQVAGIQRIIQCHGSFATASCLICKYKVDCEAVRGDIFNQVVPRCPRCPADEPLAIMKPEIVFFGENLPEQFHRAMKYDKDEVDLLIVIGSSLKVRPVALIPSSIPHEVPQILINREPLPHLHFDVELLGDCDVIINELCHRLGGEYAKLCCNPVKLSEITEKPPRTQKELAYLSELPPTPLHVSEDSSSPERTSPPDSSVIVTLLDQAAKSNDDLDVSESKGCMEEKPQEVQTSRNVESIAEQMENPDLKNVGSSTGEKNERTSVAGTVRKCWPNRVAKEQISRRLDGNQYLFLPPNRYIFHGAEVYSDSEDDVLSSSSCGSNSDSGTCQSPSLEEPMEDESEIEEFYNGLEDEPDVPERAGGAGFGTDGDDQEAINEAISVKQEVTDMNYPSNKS

[8] = biological target: T2, NAD-dependent protein deacetylase sirtuin-3, mitochondrial (Homo sapiens, UniProt Q9NTG7); assay: Activation of SIRT3 by mass spectrometry assay
T2 sequence (Q9NTG7 whole entry): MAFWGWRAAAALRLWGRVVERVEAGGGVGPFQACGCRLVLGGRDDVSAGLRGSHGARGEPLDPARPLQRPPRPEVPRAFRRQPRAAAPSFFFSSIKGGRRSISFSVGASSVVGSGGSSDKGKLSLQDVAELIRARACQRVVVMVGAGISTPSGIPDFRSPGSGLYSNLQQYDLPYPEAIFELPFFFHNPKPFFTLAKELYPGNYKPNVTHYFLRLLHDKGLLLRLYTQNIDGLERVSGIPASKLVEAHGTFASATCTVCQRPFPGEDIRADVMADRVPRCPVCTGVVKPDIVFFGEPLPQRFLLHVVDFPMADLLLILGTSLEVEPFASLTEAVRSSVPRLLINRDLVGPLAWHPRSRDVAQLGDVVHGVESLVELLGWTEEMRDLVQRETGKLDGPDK

[9] = biological target: T1, NAD-dependent protein deacetylase sirtuin-1 (Homo sapiens); assay: Activation of human SIRT1-C construct by mass spectrometry assay relative to control
Rattus norvegicus [10] = assay: Increase in insulin-induced glucose disposal rate into skeletal muscle in po dosed Zucker fa/fa rat relative to control; assay type: functional
Mus musculus [11] = assay: Reduction of fasting blood glucose in DIO C57BL/6 mouse model at 100 mg/kg, po assessed as glucose level by glucose tolerance test; assay type: functional
In short: (§4)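 Male C57BL/6 mice, started at nine weeks, fed 60%-fat diet until mean weight ~40 g; 6-10 per group; once-daily oral gavage in 2% HPMC + 0.2% DOSS. Fed glucose at 2, 4, 6, 8, 10 weeks; IPGTT after 5 weeks; ITT after 10 weeks. One-way ANOVA with Dunnett's test vs control, p<0.05.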

Mus musculus [12] = assay: Reduction of hyperinsulinemia in DIO C57BL/6 mouse model at 100 mg/kg, po after 4 weeks; assay type: functional, organism-based; parameters: dose 100 mg/kg
[13] = biological target: T1, NAD-dependent protein deacetylase sirtuin-1 (Homo sapiens); assay: Activation of human SIRT1 expressed in Escherichia coli BL21 by mass spectrometry assay
[14] = Terminal half life in Sprague-Dawley rat at 100 mg/kg/day, po; assay type: ADME, organism-based; parameters: route oral; conditions: in vivo
Rattus norvegicus [15] = assay: Reduction of blood insulin level in po dosed Zucker fa/fa rat after 3 weeks by glucose tolerance test; assay type: functional; in short: as §1
[16] = Bioavailability in Sprague-Dawley rat administered at 10 mg/kg, iv; assay type: ADME, organism-based; conditions: in vivo
[17] = biological target: T1, NAD-dependent protein deacetylase sirtuin-1 (Homo sapiens); assay: Activation of human SIRT1-E (225-664) construct by mass spectrometry assay relative to control
Mus musculus [18] = assay: Reduction of blood glucose level in diabetic Lep ob/ob mouse model at 100 mg/kg, po after 1 week; assay type: functional, organism-based; parameters: dose 100 mg/kg
In short: (§5)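 ob/ob mice received at 6 weeks, kept on 60%-fat diet from at least one week before study; ~40-45 g; grouped by body weight and glucose; once-daily oral gavage in 2% HPMC + 0.2% DOSS. One-way ANOVA with Dunnett's test vs control, p<0.05.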

[19] = biological target: T1, NAD-dependent protein deacetylase sirtuin-1 (Homo sapiens); assay: Activation of human SIRT1 assessed as decrease in Km of enzyme for acetylated peptide substrate by mass spectrometry assay
Rattus norvegicus [20] = organism: Rattus norvegicus; assay: Reduction in hepatic gluconeogenesis in Zucker fa/fa rat assessed as glucose response by pyruvate tolerance test relative to control; assay type: functional, organism-based
In short: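 Day 22 of daily oral dosing in fa/fa Zucker rats: after overnight fast, sodium pyruvate 1 g/kg ip in 0.9% NaCl; tail-vein glucose at 0, 30, 40, 50, 60 and 90 min.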

[21] = biological target: T1, NAD-dependent protein deacetylase sirtuin-1 (Homo sapiens); assay: Activation of human SIRT1-H (240-664) construct by mass spectrometry assay relative to control
[22] = Terminal half life in C57BL/6 mouse at 100 mg/kg/day, po; assay type: ADME, organism-based; parameters: route oral; conditions: in vivo; in short: as §3
[23] = biological target: T1, NAD-dependent protein deacetylase sirtuin-1 (Homo sapiens); assay: Activation of human SIRT1-D (219-664) construct by mass spectrometry assay relative to control
[24] = biological target: T3, NAD-dependent protein deacetylase sirtuin-2 (Homo sapiens, UniProt Q8IXJ6); assay: Activation of SIRT2 by mass spectrometry assay
T3 sequence (Q8IXJ6 whole entry): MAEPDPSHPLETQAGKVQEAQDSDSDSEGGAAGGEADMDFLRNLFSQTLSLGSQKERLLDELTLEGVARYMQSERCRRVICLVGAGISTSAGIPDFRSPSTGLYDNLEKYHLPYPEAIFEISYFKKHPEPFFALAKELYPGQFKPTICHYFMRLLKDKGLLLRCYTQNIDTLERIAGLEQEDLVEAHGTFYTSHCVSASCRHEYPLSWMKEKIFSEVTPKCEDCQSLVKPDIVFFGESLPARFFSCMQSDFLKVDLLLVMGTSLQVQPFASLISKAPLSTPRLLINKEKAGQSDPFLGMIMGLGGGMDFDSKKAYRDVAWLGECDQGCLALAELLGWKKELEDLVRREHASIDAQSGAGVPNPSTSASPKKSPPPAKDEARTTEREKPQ

Rattus norvegicus [25] = assay: Increase in insulin sensitivity in po dosed Zucker fa/fa rat assessed as hepatic glucose production relative to control; assay type: functional, organism-based; in short: as §2
[26] = biological target: T1, NAD-dependent protein deacetylase sirtuin-1 (Homo sapiens); assay: Activation of SIRT1 in human U2OS cells assessed as decrease in p53 deacetylation level at 0.10 uM; assay type: cell-based
In short: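 U-2 OS cells seeded 1.5 × 10⁴/well; compounds in DMSO added after 24 h, then doxorubicin 1 μg/ml final to induce p53. Fixed, permeabilized, immunostained for Ac-Lys382-p53 and beta-tubulin, infrared scan; background-corrected acetyl signal normalized to tubulin, then to vehicle as % acetylated p53. Replicate plates co-treated with a SIRT1-specific inhibitor.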

[27] = biological target: T1, NAD-dependent protein deacetylase sirtuin-1 (Homo sapiens); assay: Activation of human SIRT1-F (230-664) construct by mass spectrometry assay relative to control
Mus musculus [28] = assay: Increase in mitochondrial capacity in DIO C57BL/6 mouse model assessed as citrate synthase activity at 100 mg/kg, po after 10 weeks; assay type: functional; conditions: in the assay text read “after 11 weeks” for “after 10 weeks”
In short: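 Citrate synthase activity in gastrocnemius and epididymal white adipose tissue after 11 weeks of daily oral dosing in high-fat-fed C57BL/6 mice; five mice per group closest to the group's mean fasting glucose were selected.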

Mus musculus [29] = assay: Effect on body weight in diabetic Lep ob/ob mouse model at 100 mg/kg, po; assay type: functional, organism-based; parameters: dose 100 mg/kg; in short: as §5
[30] = biological target: T1, NAD-dependent protein deacetylase sirtuin-1 (Homo sapiens); assay: Activation of human SIRT1-G (235-664) construct by mass spectrometry assay relative to control
[31] = biological target: T1, NAD-dependent protein deacetylase sirtuin-1 (Homo sapiens); assay: Activation of human SIRT1-A (156-664) construct by mass spectrometry assay relative to control
[32] = Bioavailability in C57BL/6 mouse at 100 mg/kg/day, po; assay type: ADME, organism-based; conditions: in vivo
In short: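 Male C57BL/6 mice (18-22 g, 3 per group per time point). Oral dosing by gavage in 2% HPMC + 0.2% DOSS, compared with tail-vein iv dosing in 10% ethanol/40% PEG/50% water.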

Mus musculus [33] = organism: Mus musculus; assay: Reduction of insulin level in chow-fed C57BL/6 mouse; assay type: functional, organism-based
Mus musculus [34] = assay: Reduction of glucose levels in DIO C57BL/6 mouse model at 100 mg/kg, po during insulin tolerance test; assay type: functional, organism-based; parameters: dose 100 mg/kg; in short: as §4

AUC [3]: 3710 ng·h/mL | AUC [5]: 7890 ng·h/mL | Activity [7]: 5.8 | EC50 [8]: > 300 µM | Activity [9]: 5.6 | Activity [13]: 781% | half-life [14]: 504 min | bioavailability [16]: 25% | Activity [17]: 1.6 | Activity [19]: Active | Activity [21]: 2 | half-life [22]: 300 min | Activity [23]: 1.3 | EC50 [24]: 37 µM | Activity [26]: Active | Activity [27]: 1.5 | Activity [30]: 1.9 | Activity [31]: 5.9 | bioavailability [32]: 50%
Compound: O=C(Nc1ccccc1-c1cn2c(CN3CCNCC3)csc2n1)c1cnc2ccccc2n1
Activity (Rattus norvegicus [1]): 2490 mg/min/dL | Activity (Rattus norvegicus [2]): 35% | Activity (Rattus norvegicus [4]): 20% | Activity (Rattus norvegicus [6]): 40% | Activity (Rattus norvegicus [10]): 55% | Activity (Mus musculus [11]): 462 mg/h/dL | Activity (Mus musculus [12]): Active | Activity (Rattus norvegicus [15]): 25 ng/min/dL | Activity (Mus musculus [18]): Active | Activity (Rattus norvegicus [20]): Active | Activity (Rattus norvegicus [25]): Active | Activity (Mus musculus [28]): 15% | Activity (Mus musculus [29]): inactive | Activity (Mus musculus [33]): inactive | Activity (Mus musculus [34]): Active
